Data published in article PMC3116947 (Journal of Molecular Recognition, 2010).
Ends that are not written are not given here.

Experiments:
[1] = biological target: D190A mutant of cSH3 domain (cSH3_D190A) of Grb2 (Homo sapiens, UniProt P62993, D190A); experiment: ITC binding of G1 and G2 peptides to cSH3_D190A; details: SD
Method in brief: (§1)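 Human Grb2 cSH3 domain (wildtype or point mutant) expressed in E. coli Rosetta2(DE3), purified by Ni-NTA and size-exclusion chromatography. 12-mer human Gab1 peptides, concentration measured gravimetrically. ITC at 25 °C in 50 mM Tris pH 8.0, 200 mM NaCl, 1 mM EDTA, 5 mM β-mercaptoethanol: 25 injections of 2–8 mM peptide into 50–200 µM cSH3. Kd from one-site non-linear least-squares fit; 3–4 independent runs, SD.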

cSH3 domain of Grb2 = cSH3 domain of Grb2 (Homo sapiens, UniProt P62993); experiment: ITC binding of Gab1-derived peptides to wildtype cSH3 domain of Grb2; details: binding affinity (Kd), 50 mM Tris, pH 8.0, 25 °C (Figure 3a)
Chain of cSH3 domain of Grb2 (P62993 156-215 limits assumed): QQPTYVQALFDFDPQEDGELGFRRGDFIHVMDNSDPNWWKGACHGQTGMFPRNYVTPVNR

[2] = biological target: E171A mutant of cSH3 domain (cSH3_E171A) of Grb2 (Homo sapiens, UniProt P62993, E171A); experiment: ITC binding of G1 and G2 peptides to cSH3_E171A; details: SD
Chain of E171A mutant of cSH3 domain (cSH3_E171A) of Grb2 (P62993 156-215 E171A limits assumed): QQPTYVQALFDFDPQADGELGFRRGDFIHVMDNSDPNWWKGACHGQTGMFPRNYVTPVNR
Method in brief: as §1

[3] = biological target: E174A mutant of cSH3 domain (cSH3_E174A) of Grb2 (Homo sapiens, UniProt P62993, E174A); experiment: ITC binding of G1 and G2 peptides to cSH3_E174A
Chain of E174A mutant of cSH3 domain (cSH3_E174A) of Grb2 (P62993 156-215 E174A limits assumed): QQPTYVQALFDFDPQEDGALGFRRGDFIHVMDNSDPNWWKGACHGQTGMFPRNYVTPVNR
Method in brief: as §1

[4] = biological target: D187A mutant of cSH3 domain (cSH3_D187A) of Grb2 (Homo sapiens, UniProt P62993, D187A); experiment: ITC binding of G1 and G2 peptides to cSH3_D187A; details: SD
Chain of D187A mutant of cSH3 domain (cSH3_D187A) of Grb2 (P62993 156-215 D187A limits assumed): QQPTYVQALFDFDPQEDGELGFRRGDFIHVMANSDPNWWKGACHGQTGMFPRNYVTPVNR
Method in brief: as §1

Chain of D190A mutant of cSH3 domain (cSH3_D190A) of Grb2 (P62993 156-215 D190A limits assumed): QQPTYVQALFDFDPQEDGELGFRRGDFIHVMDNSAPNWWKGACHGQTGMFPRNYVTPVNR

Sequence | Kd [1] | Kd (cSH3 domain of Grb2; in the absence of NaCl) | Kd (cSH3 domain of Grb2; in the presence of 500 mM NaCl) | Kd [2] | Kd [3] | Kd [4]
DIPPPRPPKPHP [Peptide G1] | 177 ± 17 µM | ~50 µM | ~200 µM | 444 ± 55 µM | > 1000 µM | 171 ± 8 µM
PPPVDRNLKPDR [Peptide G2] | 77 ± 6 µM |  |  | 158 ± 1 µM | > 1000 µM | 182 ± 3 µM
